Reference: ChEMBL document CHEMBL1148736, “N-Acylthiadiazolines, a new class of liver X receptor agonists with selectivity for LXRbeta” (J Med Chem, 2007)
Activity calls are given as the source filed them. The rule behind the calls is not given here.

Assays:
[1] = AUC in C57BL/6 mouse at 5 mg/kg, iv; assay type: ADME, organism-based; parameters: dose 5 mg/kg, route intravenous; conditions: plasma
Procedure, shortened: (§1)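 Mouse PK study, IV and PO; compound formulated at 2.5 mg/mL in PEG300/Tween 80 (4:1). IV dose 5 mpk (AUC, Cmax, clearance, Vss); oral dose 20 mpk (AUC, Cmax, bioavailability, t1/2).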

[2] = AUC in C57BL/6 mouse at 20 mg/kg, po; assay type: ADME, organism-based; parameters: dose 20 mg/kg, route oral; conditions: plasma; procedure, shortened: as §1
[3] = target: T1, Oxysterols receptor LXR-beta (Homo sapiens) (UniProt P55055); experiment: Displacement of [3H]T-0901317 from GAL-linked human LXRbeta expressed in THP1 cells at 20 uM by SPA relative to GW-3965; assay type: cell-based; conditions: THP-1
T1 sequence (whole entry): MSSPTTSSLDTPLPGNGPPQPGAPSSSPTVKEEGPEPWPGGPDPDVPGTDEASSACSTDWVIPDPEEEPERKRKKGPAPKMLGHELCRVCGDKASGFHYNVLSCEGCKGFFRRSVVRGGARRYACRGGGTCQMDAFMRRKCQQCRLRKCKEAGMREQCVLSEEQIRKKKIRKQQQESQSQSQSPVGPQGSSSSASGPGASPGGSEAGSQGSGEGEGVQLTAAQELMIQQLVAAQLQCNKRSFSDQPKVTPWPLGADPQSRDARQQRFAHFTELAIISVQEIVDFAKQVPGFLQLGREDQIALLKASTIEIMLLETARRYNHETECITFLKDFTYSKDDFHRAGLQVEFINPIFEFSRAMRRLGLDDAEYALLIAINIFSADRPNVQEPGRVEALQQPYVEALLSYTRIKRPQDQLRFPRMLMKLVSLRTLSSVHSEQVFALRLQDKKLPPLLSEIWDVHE
Procedure, shortened: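 Scintillation proximity displacement with His-tagged hLXRα or hLXRβ LBD (200 ng/well) and 30 nM [3H]T0901317. Beads 0.2 mg/well in phosphate buffer with EDTA, NaCl, DTT, CHAPS, 10% glycerol. 12-point curves from 20 µM; shaken 3 h at room temperature. No-competitor wells = 100% binding; nonspecific binding without protein. Efficacy = maximal displacement relative to reference dual agonist.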

[4] = target: T2, Oxysterols receptor LXR-beta (Homo sapiens, UniProt P55055); experiment: Agonist activity at GAL-linked human LXRbeta expressed in THP1 cells assessed as stimulation of co-activator recruitment by FRET assay; assay type: functional
T2 sequence (P55055 whole entry): T1 sequence (whole entry)
Procedure, shortened: (§2)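 Cell-free TR-FRET coactivator recruitment: 20 nM His-tagged hLXRα or hLXRβ, 300 nM biotinylated SRC-1 peptide, Eu-anti-His antibody, APC-streptavidin. 12-point curves from 20 µM; 1 h at 37 °C. Duplicate. %E = maximal coactivator recruitment relative to reference dual agonist in same experiment.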

[5] = target: T1, Oxysterols receptor LXR-beta (Homo sapiens); experiment: Agonist activity at GAL-linked human LXRbeta expressed in THP1 cells assessed as stimulation of co-activator recruitment by FRET assay relative to GW-3965; assay type: functional; procedure, shortened: as §2
[6] = tested on: THP-1; experiment: Increase in ABCA1 gene expression in THP1 cells at 10 uM relative to GW-3965; assay type: functional, Homo sapiens
Procedure, shortened: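 THP-1 cells differentiated with 40 ng/mL PMA for 1 day, then switched to RPMI with 2% lipoprotein-deficient FBS. Compound added 6 h later at 1 or 10 µM in DMSO, incubated 24 h. ABCA1 mRNA by one-step TaqMan qRT-PCR, triplicate, multiplexed with 36B4; fold induction vs DMSO, expressed relative to reference dual agonist.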

[7] = tested on: Macrophage; experiment: Induction of ABCA1 gene expression in LXRalpha deficient mouse macrophages; assay type: functional, cell-based
Procedure, shortened: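 Thioglycollate-elicited peritoneal macrophages from LXR-null mice, plated 24 h. Treated as for THP-1 without PMA: 2% lipoprotein-deficient serum medium, compound in DMSO for 24 h. ABCA1 mRNA by TaqMan qRT-PCR with 36B4 control, fold vs DMSO. Two concentrations used.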

[8] = tested on: Liver; experiment: Effect on SREBP1c gene expression in C57BL/6 mouse liver; assay type: functional, tissue-based
Procedure, shortened: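 Male C57BL/6 mice, 10 weeks old, chow-fed, gavaged daily with vehicle or compound (20–200 mpk) for 3 days. Fasted overnight before the last dose; killed 3 h later. Tissue RNA analysed by TaqMan qRT-PCR.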

[9] = target: T3, Oxysterols receptor LXR-alpha (Homo sapiens, UniProt Q13133); experiment: Activity at human LXRalpha by Gal4 transactivation assay
T3 sequence (Q13133 whole entry): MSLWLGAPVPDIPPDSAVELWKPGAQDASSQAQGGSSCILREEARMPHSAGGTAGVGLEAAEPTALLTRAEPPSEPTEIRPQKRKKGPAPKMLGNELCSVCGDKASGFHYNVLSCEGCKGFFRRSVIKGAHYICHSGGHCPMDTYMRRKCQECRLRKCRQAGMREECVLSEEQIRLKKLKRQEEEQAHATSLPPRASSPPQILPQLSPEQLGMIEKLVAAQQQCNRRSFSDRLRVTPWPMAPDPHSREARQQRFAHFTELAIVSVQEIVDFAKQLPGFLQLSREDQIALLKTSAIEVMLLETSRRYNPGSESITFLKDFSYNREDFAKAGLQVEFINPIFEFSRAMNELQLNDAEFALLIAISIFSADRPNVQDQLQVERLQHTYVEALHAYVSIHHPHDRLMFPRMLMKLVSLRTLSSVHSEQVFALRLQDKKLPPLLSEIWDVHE
Procedure, shortened: (§3)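 GAL4 DBD fused to hLXRα or hLXRβ LBD in pcDNA3, co-transfected into HepG2 with luciferase reporter. Cells in DMEM with 10% lipoprotein-deficient FBS, 7.5 µM lovastatin, 100 µM mevalonic acid. Ligand added 24 h post-transfection as 11-point curves from 10 µM; luciferase read after 16 h. Run in quadruplicate. %E = max fold induction vs max fold induction of reference dual agonist in same experiment.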

[10] = target: T2, Oxysterols receptor LXR-beta; experiment: Activity at human LXRbeta by Gal4 transactivation assay; procedure, shortened: as §3
[11] = target: T4, Bile acid receptor (Homo sapiens) (UniProt Q96RI1); experiment: Activity at FXR by cell based assay; assay type: functional
T4 sequence (whole entry): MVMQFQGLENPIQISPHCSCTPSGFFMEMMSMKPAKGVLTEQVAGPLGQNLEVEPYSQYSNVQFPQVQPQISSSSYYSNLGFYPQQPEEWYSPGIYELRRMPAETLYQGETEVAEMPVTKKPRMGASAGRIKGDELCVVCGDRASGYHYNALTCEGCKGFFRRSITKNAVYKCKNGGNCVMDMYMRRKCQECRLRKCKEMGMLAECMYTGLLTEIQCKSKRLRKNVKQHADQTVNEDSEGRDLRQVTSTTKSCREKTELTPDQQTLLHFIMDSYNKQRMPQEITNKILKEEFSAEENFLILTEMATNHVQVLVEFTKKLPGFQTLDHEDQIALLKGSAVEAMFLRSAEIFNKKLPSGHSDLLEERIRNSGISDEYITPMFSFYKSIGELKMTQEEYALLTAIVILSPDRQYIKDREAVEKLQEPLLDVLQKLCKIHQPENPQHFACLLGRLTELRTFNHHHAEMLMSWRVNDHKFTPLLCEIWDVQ

[12] = Clearance in C57BL/6 mouse at 5 mg/kg, iv; assay type: ADME, organism-based; parameters: dose 5 mg/kg, route intravenous; conditions: in vivo; procedure, shortened: as §1
[13] = Stability in human liver microsomes at 1 uM after 30 mins; assay type: ADME, Microsome; conditions: read-out: Stability
Procedure, shortened: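 Incubated at 1 µM with human liver microsomes; percent parent remaining measured at 30 min.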

SMILES: COc1cccc(C2SC(c3ccc(Cl)cc3)=NN2C(=O)c2c(F)cc(F)cc2F)c1OC (racemic)
- AUC [1]: 7140 ng·h/mL
- AUC [2]: 7920 ng·h/mL
- Efficacy [3]: 100%
- EC50 [4]: 250 nM
- Efficacy [5]: 99%
- Activity [6]: 59%
- Activity [7]: Active
- Activity [8]: inactive
- EC50 [9]: 608 nM
- EC50 [10]: 98 nM
- Activity [11]: inactive
- clearance [12]: 12.2 mL/min/kg
- remaining at 0.5 h, 1 µM [13]: 70%
